Results on 15 compounds are retold here after ChEMBL document CHEMBL1146983, “The design and synthesis of human branched-chain amino acid aminotransferase inhibitors for treatment of neurodegenerative diseases” (Bioorg Med Chem Lett, 2006).

A value given as a limit tells only on which side of the number the result lay.

The target of this assay is T1, Branched-chain-amino-acid aminotransferase, cytosolic (Homo sapiens, UniProt P54687).
T1 sequence (P54687 whole entry): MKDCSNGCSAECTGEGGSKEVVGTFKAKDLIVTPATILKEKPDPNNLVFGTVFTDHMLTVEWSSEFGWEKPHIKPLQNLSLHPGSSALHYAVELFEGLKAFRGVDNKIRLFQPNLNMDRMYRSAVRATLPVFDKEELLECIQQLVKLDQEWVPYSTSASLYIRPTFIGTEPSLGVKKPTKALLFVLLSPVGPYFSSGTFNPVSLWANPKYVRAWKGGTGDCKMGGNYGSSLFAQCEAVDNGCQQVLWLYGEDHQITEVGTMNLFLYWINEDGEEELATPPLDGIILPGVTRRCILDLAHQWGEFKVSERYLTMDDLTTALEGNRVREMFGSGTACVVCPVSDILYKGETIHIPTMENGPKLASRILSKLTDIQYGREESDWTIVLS
Put plainly: Inhibition of human BCATc. Summed up: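 Recombinant hBCATc (E. coli-expressed, purified; 50-100 nM) coupled to saturating purified bovine liver GDH. Mix: 25 mM NaPi pH 7.8, 0.75 mM L-leucine, 0.5 mM α-ketoglutarate, 10 μM pyridoxal phosphate, 1 mM NAD+, 4 mM ADP, 2 mM DTT, 12.5 mM EDTA, 1% DMSO final. 37 °C; A340 read over 20 min. IC50 from 8 to 10 point curves.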

For orientation: IC50 means the concentration that gives 50% inhibition. Low readings indicate higher potency, high ones lower potency. Compound `O=C(NNS(=O)(=O)c1ccccc1)c1cc2cc(Br)ccc2o1` had an IC50 of 2.5 µM.

Compound `COc1ccc2[nH]c(C(=O)NNS(=O)(=O)c3ccccc3)cc2c1` came in with an IC50 of 56.8 µM.

`O=C(NNS(=O)(=O)c1ccccc1)c1ccc2oc3ccccc3c2c1`: the half-inhibitory concentration (IC50) came out at 2.35 µM.

Turning to `O=C(NNS(=O)(=O)c1ccccc1)c1cc2ccccc2[nH]1`, the IC50 came out at 36 µM. The value for `O=C(NNS(=O)(=O)c1ccccc1)c1cc2cc(Br)ccc2[nH]1` was 15 µM; that for `O=C(NNS(=O)(=O)c1ccccc1Cl)c1cc2cc(Cl)ccc2o1` was 5.7 µM. The result for `O=C(NNS(=O)(=O)c1ccccc1)c1cnc2ccccc2c1` reads 33.3 µM; that for `Cc1ccccc1S(=O)(=O)NNC(=O)c1cc2cc(Cl)ccc2[nH]1`, 1.16 µM; that for `Cc1cccc(S(=O)(=O)NNC(=O)c2cccc3c2oc2ccccc23)c1`, 2.8 µM.

The compound `O=C(NNS(=O)(=O)c1cccc(Cl)c1)c1cccc2c1oc1ccccc12` gave an IC50 of more than 35 µM.

For `O=C(NNS(=O)(=O)c1ccccc1)c1cc2ccccc2o1`, the IC50 came to 18.3 µM. The result for `Cc1ccccc1S(=O)(=O)NNC(=O)c1ccc2oc3ccccc3c2c1` reads 3.2 µM; that for `Cc1cccc(S(=O)(=O)NNC(=O)c2cc3cc(Cl)ccc3o2)c1`, 1.2 µM; that for `O=C(NNS(=O)(=O)c1ccccc1)c1cc2cc(Cl)ccc2o1`, 4.2 µM.

Regarding `O=C(NNS(=O)(=O)c1ccccc1)c1ccc2ncccc2c1`, the concentration for half-maximal inhibition (IC50) was 13.3 µM.
